Data reported in ChEMBL document CHEMBL4373670, “Selective in vitro anti-cancer activity of non-alkylating minor groove binders” (Medchemcomm, 2019).
Calls of active or inactive are those of the source. The calls are words filed in the database; no cut-off is given here.

Assays:
[1] = system: HCT-116; assay: Induction of DNA damage in human HCT116 cells assessed as increase in p53 expression at 0.25 uM to 1 uM incubated for 24 hrs by Western blot analysis; type: functional, cell-based
Outline: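 HCT116 cells were treated for 24 h and lysed in RIPA buffer. 40 µg lysate was run on 15% SDS-PAGE and transferred to nitrocellulose. Blots were probed for phospho-S139 γH2AX (9F3, 1:1000), p53 (DO-1, 1:1000) and β-actin (C4, 1:40 000), then detected with HRP secondaries and ECL.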

[2] = system: HCT-116; assay: Induction of DNA damage in human HCT116 cells assessed as increase in gammaH2AX phosphorylation at ser139 at 0.25 uM to 1 uM incubated for 24 hrs by Western blot analysis

Structure (SMILES): COc1cccc2c1C(=O)c1c(O)c3c(c(O)c1C2=O)C[C@@](O)(C(=O)CO)C[C@@H]3O[C@H]1C[C@H](N)[C@H](O)[C@H](C)O1
- Activity [1]: Active
- Activity [2]: Active
